The results in this text go back to ChEMBL document CHEMBL1149773, “Synthesis, determination of the lipophilicity, anticancer and antimicrobial properties of some fused 1,2,4-triazole derivatives” (Eur J Med Chem, 2008).

In experiment [1] the test system is Staphylococcus epidermidis. The experiment is described as follows: Antimicrobial activity against Staphylococcus epidermidis at 572.4 uM by disc-diffusion method. The experiment is classed as functional. The following applies: read-out: IZ. A digest of the protocol:
(§1)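 Kirby–Bauer disc diffusion: 5 mm paper discs soaked in compound solution in DMSO (100 or 200 µg/mL; reference drugs 200 µg/mL) and laid on inoculated Mueller-Hinton agar (bacteria) or Sabouraud agar (C. albicans, Aspergillus). DMSO discs were the control. Plates ran 24 h at 35 °C. Inhibition zone diameter was scored 0–10 mm R, 11–16 mm I, 17–25 mm S; triplicate.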
In general terms: In agar diffusion tests the substance spreads into inoculated agar from a disc or well.

In experiment [2] the test system is Staphylococcus aureus. Nature of the experiment: Antimicrobial activity against Staphylococcus aureus ATCC 25923 after 24 hrs by microdilution assay. In kind it is functional. The following applies: ATCC 25923, 24 h. A general note: Broth dilution looks for growth in wells or tubes with falling amounts of substance.
For experiment [3], the system named is Pseudomonas aeruginosa. Nature of the experiment: Antimicrobial activity against Pseudomonas aeruginosa ATCC 27853 after 24 hrs by microdilution assay. The experiment is classed as functional. The following applies: ATCC 27853, 24 h.
The subject of experiment [4] is Candida albicans. Nature of the experiment: Antimicrobial activity against Candida albicans ATCC 10231 at 572.4 uM by disc-diffusion method. The following applies: read-out: IZ. In kind it is functional. A digest of the protocol: as §1
In experiment [5] the test system is Pseudomonas aeruginosa. Nature of the experiment: Antimicrobial activity against Pseudomonas aeruginosa ATCC 27853 at 572.4 uM by disc-diffusion method. The experiment is classed as functional. The following applies: read-out: IZ. A digest of the protocol: as §1
Experiment [6] deals with Klebsiella aerogenes. The experiment is described as follows: Antimicrobial activity against Enterobacter aerogenes at 572.4 uM by disc-diffusion method. The experiment is classed as functional. The following applies: read-out: IZ. A digest of the protocol:
as §1

Experiment [7] concerns Staphylococcus aureus. Nature of the experiment: Antimicrobial activity against Staphylococcus aureus ATCC 25923 at 572.4 uM by disc-diffusion method. In kind it is functional. The following applies: read-out: IZ. A digest of the protocol:
(§2)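 Kirby–Bauer disc diffusion on Mueller-Hinton medium. Sterile 5 mm paper discs are impregnated with agent dissolved in DMSO and placed on inoculated agar. DMSO discs serve as solvent control. Plates are incubated 24 h at 35 °C. Inhibition zone diameter is scored as 0–10 mm resistant, 11–16 mm intermediate, or 17–25 mm susceptible. Each assay is run three times.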

Experiment [8] deals with Escherichia coli. The experiment is described as follows: microbe, parasite or virus in culture. To be noted: ATCC 25922, read-out: IZ.
Experiment [9] concerns Klebsiella pneumoniae. The experiment is described as follows: Antimicrobial activity against Klebsiella pneumoniae at 572.4 uM by disc-diffusion method. The experiment is classed as functional. To be noted: read-out: IZ. A digest of the protocol: as §1
Experiment [10] relates to Streptococcus agalactiae. Nature of the experiment: Antimicrobial activity against Streptococcus agalactiae at 572.4 uM by disc-diffusion method. In kind it is functional. The following applies: read-out: IZ. A digest of the protocol: as §2
Experiment [11] relates to Proteus vulgaris. Nature of the experiment: Antimicrobial activity against Proteus vulgaris at 572.4 uM by disc-diffusion method. In kind it is functional. To be noted: read-out: IZ. A digest of the protocol: as §1
The test system of experiment [12] is Aspergillus sp. Nature of the experiment: Antimicrobial activity against Aspergillus sp. at 572.4 uM by disc-diffusion method. The following applies: read-out: IZ. In kind it is functional. A digest of the protocol:
as §1

For experiment [13], the system named is Streptococcus pyogenes. Nature of the experiment: Antimicrobial activity against Streptococcus pyogenes at 572.4 uM by disc-diffusion method. The experiment is classed as functional. To be noted: read-out: IZ. A digest of the protocol:
as §2

Experiment [14] concerns Escherichia coli. The experiment is described as follows: Antimicrobial activity against Escherichia coli ATCC 25922 at 480.6 uM by disc-diffusion method. In kind it is functional. To be noted: read-out: IZ. A digest of the protocol:
as §1

The test system of experiment [15] is Streptococcus pyogenes. Nature of the experiment: Antimicrobial activity against Streptococcus pyogenes at 480.6 uM by disc-diffusion method. The experiment is classed as functional. To be noted: read-out: IZ. A digest of the protocol:
as §1

The subject of experiment [16] is Klebsiella aerogenes. Nature of the experiment: Antimicrobial activity against Enterobacter aerogenes at 480.6 uM by disc-diffusion method. In kind it is functional. The following applies: read-out: IZ. A digest of the protocol: as §1
The test system of experiment [17] is Klebsiella pneumoniae. The experiment is described as follows: Antimicrobial activity against Klebsiella pneumoniae at 480.6 uM by disc-diffusion method. The experiment is classed as functional. The following applies: read-out: IZ. A digest of the protocol:
as §1

Experiment [18] deals with Staphylococcus epidermidis. Nature of the experiment: Antimicrobial activity against Staphylococcus epidermidis at 480.6 uM by disc-diffusion method. In kind it is functional. The following applies: read-out: IZ. A digest of the protocol: as §1
Experiment [19] has as its system Staphylococcus aureus. The experiment is described as follows: Antimicrobial activity against Staphylococcus aureus ATCC 25923 at 480.6 uM by disc-diffusion method. In kind it is functional. To be noted: read-out: IZ. A digest of the protocol:
as §1

The subject of experiment [20] is Candida albicans. The experiment is described as follows: Antimicrobial activity against Candida albicans ATCC 10231 after 24 hrs by microdilution assay. In kind it is functional. The following applies: ATCC 10231, 24 h.
Experiment [21] relates to Streptococcus agalactiae. The experiment is described as follows: Antimicrobial activity against Streptococcus agalactiae at 480.6 uM by disc-diffusion method. The experiment is classed as functional. To be noted: read-out: IZ. A digest of the protocol: as §1
Experiment [22] has as its system Candida albicans. The experiment is described as follows: microbe, parasite or virus in culture. The following applies: ATCC 10231, read-out: IZ.
For experiment [23], the system named is Aspergillus sp. Nature of the experiment: Antimicrobial activity against Aspergillus sp. at 480.6 uM by disc-diffusion method. In kind it is functional. To be noted: read-out: IZ. A digest of the protocol: as §1
Experiment [24] concerns Pseudomonas aeruginosa. The experiment is described as follows: Antimicrobial activity against Pseudomonas aeruginosa ATCC 27853 at 480.6 uM by disc-diffusion method. To be noted: read-out: IZ. The experiment is classed as functional. A digest of the protocol:
as §1

Experiment [25] has as its system Proteus vulgaris. The experiment is described as follows: Antimicrobial activity against Proteus vulgaris at 480.6 uM by disc-diffusion method. To be noted: read-out: IZ. The experiment is classed as functional. A digest of the protocol: as §1

In brackets after ≈: the same amount, converted by molar mass.

On to `CC1(C)S[C@@H]2[C@H](NC(=O)[C@H](N)c3ccccc3)C(=O)N2[C@H]1C(=O)O` [AMPICILLIN], for which the zone of inhibition at 572.4 µM was determined as 11 mm in [1]; 0 mm in [4]; 11 mm in experiment [5]; 0 mm in [6]; 17 mm in [7]; 17 mm in [8]. Moreover, the zone of inhibition at 572.4 µM came to 0 mm in [9]; 17 mm in experiment [10]; 0 mm in experiment [11]; 0 mm in experiment [12]; 17 mm in experiment [13]. In addition, the MIC – broadly, the lowest concentration found to suppress growth – in [2] was 35.8 µM (≈ 12.5 µg/mL); in experiment [3] it was greater than 358 µM.
`Clc1ccc(COC(Cn2ccnc2)c2ccc(Cl)cc2Cl)c(Cl)c1` (stereo not given) [MICONAZOLE]: the zone of inhibition at 480.6 µM in experiment [14], in experiment [15], in experiment [16], in experiment [17], in [18] and in experiment [19] was 0 mm each time. Moreover, the zone of inhibition at 480.6 µM in experiment [21] came to 0 mm; in experiment [22] it was 17 mm; in [23] it was 0 mm; in experiment [24], 0 mm; in experiment [25], 0 mm. Further, the MIC in [20] is 37.5 µM (≈ 15.6 µg/mL).
